Here are results for one molecule from article PMC12322058 (Scientific Reports, 2025).

Usually IC50 stands for the concentration that gives 50% inhibition. High values mean weaker potency in that assay, low ones greater potency in that assay. One may read the Cmax as the highest concentration seen after dosing. As a reminder, the AUC(0-inf) is the area under the concentration-time curve extrapolated to infinity. Read a low AUC(0-inf) as low exposure. The term clearance denotes a measure of how efficiently the substance is removed, as volume per time. A high value points to efficient removal.

One series deals with SH-SY5Y cells. As to the kind of experiment: MTT colorimetric cytotoxicity assay. It is filed as cell-based. To be noted: Homo sapiens, 24 h. The method, boiled down:
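SH-SY5Y cells were grown in DMEM with 10% FBS at 0.1 × 10^5 cells/well for 24 h at 37 °C ([…]/5% CO2) to half-confluence. After a PBS wash and 1 h in serum-free medium, cells received free or nanoparticle test compound (0.05–100 µM) or serum-free medium for 24 h. MTT (1 mg/mL) was added for 4 h; formazan was dissolved in DMSO and read at 540 nm. Viability is expressed as % of control.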
For orientation: Formazan colour is commonly taken as a measure of viable cells.

Series [1] is described as follows: Tissue distribution after IV administration. To be noted: for AUC0 − t: 5 mg/kg IV, rats; for Cmax: male, Sprague-Dawley, rat, iv, 5 mg/kg. It is filed as in vivo, Sprague-Dawley male rats. The method, boiled down: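 Male Sprague-Dawley rats (8–12 weeks), 27 per group (free drug or one of two nanoparticle formulations), 3 rats at each of nine time points. Single 5 mg/kg IV dose. CO2 euthanasia; tissues excised, saline-rinsed, homogenized 1:4 in PBS pH 7.4, stored at −85 °C. LC-MS/MS against matrix-matched calibration (1.03–1026.00 ng/mL). Noncompartmental AUC0–t and Cmax; Kp as tissue/plasma AUC ratio; means reported.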

Series [2] can be described thus: Plasma pharmacokinetics after IV administration. It is filed as in vivo, Sprague-Dawley male rats. Conditions: male, Sprague-Dawley, rat, 5 mg/kg. The essentials:
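Male Sprague-Dawley rats (8–12 weeks) received 5 mg/kg IV. Blood was taken retro-orbitally under isoflurane into K2EDTA at 0.08–24 h (nine points, 3 rats each), and plasma was stored at -85 °C. LC-MS/MS quantification used a 1.03–1026.00 ng/mL calibration with 1/x2 weighting. Noncompartmental analysis on means: AUC by mixed log-linear method, CL = Dose/AUCinf, Vss = CL×MRT.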

In the series with SH-SY5Y cells, `CC(=O)c1c(C)c2cnc(Nc3ccc(N4CCNCC4)cn3)nc2n(C2CCCC2)c1=O` [Palbo, Palbociclib] displayed an IC50 of 0.86 µM. Further, the “AUC0 − t” value in series [1] (brain posterior region) worked out at 757.5 ng·h/g; in series [1] (cerebellum) it was 402.5 ng·h/g; in series [1] (frontal cortex), 383.8 ng·h/g. The maximum concentration (Cmax) in series [1] (cerebellum) stood at 120 ng/g; in series [1] (frontal cortex), 129 ng/g; in series [1] (kidney), 485 ng/g; in series [1] (liver), 2440 ng/g; in series [1] (lungs) it was 12700 ng/g; in series [1] (posterior brain region), 162 ng/g. Besides, in series [2], the area under the curve AUC(0-inf) came to 1.92 µg·h/mL. The molecule also showed a clearance in series [2] (CL, 5 mg/kg IV, rats) of 1.31 L/h/kg.
